Results gathered from unrelated publications.
Protocols differ between the studies behind these lines.
Target: Tyrosine-protein kinase Fgr (FGR, Homo sapiens, UniProt P09769)

Structure (SMILES) | test | setting | quantity | result
C[C@H](NC(=O)c1cnc2n1[C@](C)(Cc1ccc(C#N)cc1)C(=O)N2c1cc(Cl)c(F)c(Cl)c1)C(=O)NC1(c2ccccn2)CC1 | cell-free assay, competition with immobilised ligand | 1 µM | remaining binding | 100%
CCN(CC)CCNC(=O)c1c(C)[nH]c(/C=C2\C(=O)Nc3ccc(F)cc32)c1C | enzyme activity, inhibitor | 10 µM | inhibition | 97%
CCC1(CC)NC(=O)c2c(c3ccc(Cl)c(Cl)c3n2C)C1C#N (stereo not shown) | thermal stability, DSF | 10 µM | ΔTm | 0 °C
Cc1ccc(NC(=O)c2ccc(CN3CCN(C)CC3)cc2)cc1Nc1nc(-c2cccnc2)cs1 | cell-free assay | 0.5 µM | remaining signal | 43.6%
O=C(Nc1cccnn1)N1CCC(=Cc2cccc(Oc3ccc(C(F)(F)F)cn3)c2)CC1 | cell-free assay, competition with immobilised ligand | 1 µM | remaining binding | 63%
CC(C)(O)[C@H]1CC[C@H](Nc2ccc3ncc(-c4cccc(C(F)(F)F)c4)n3n2)CC1 | enzyme activity, inhibitor | 1 µM | remaining activity | 36.8%
O=C(Nc1cnn(-c2csc(C(=O)NC3COC3)c2)c1)Nc1ccccc1Cl | enzyme activity, inhibitor | 5 µM | remaining activity | 90%
Cc1ccc(C(=O)Nc2ccc(CN3CCN(C)CC3)c(C(F)(F)F)c2)cc1C#Cc1cnc2cccnn12 | enzyme activity | 23.5 nM | remaining activity | 10%
CNC(=O)c1ccc(Nc2ncc(C(F)(F)F)c(NCc3nccnc3N(C)S(C)(=O)=O)n2)cc1 | cell-free assay, competition with immobilised ligand | 0.1 µM | remaining binding | 81%
CC(C)(C)c1nc(-c2cccc(NS(=O)(=O)c3c(F)cccc3F)c2F)c(-c2ccnc(N)n2)s1 | enzyme activity, inhibitor, radiometric | 1 µM | remaining activity | 60%
CN(c1nccc(-c2cnn3ncccc23)n1)C1CC1 | cell-free assay | 1 µM | remaining signal | 100%
CC(C)CC(=O)N1CCc2nc(-c3ccc(Br)cc3)nc(N(C)Cc3ccccc3)c2C1 | cell-free assay, competition with immobilised ligand | 0.1 µM | remaining binding | 99%
COc1cc2ncnc(Nc3ccc(Oc4ccccc4)c(C)c3C)c2cc1OC | enzyme activity, inhibitor | 1 µM | inhibition | 93%
CNC(=O)c1cc2c(Oc3ccc(NC(=O)C4(C(=O)Nc5ccc(F)cc5)CC4)cc3)ccnc2cc1OC | enzyme activity, inhibitor, radiometric | 1 µM | inhibition | 79%
Cn1c2c(c3ccc(Cl)c(Cl)c31)C(C#N)C(C)(C)NC2=O (stereo not shown) | thermal stability, DSF | 10 µM | ΔTm | 0.1 °C
Nc1ncnc2occ(-c3ccc(NC(=O)Nc4cc(C(F)(F)F)ccc4F)cc3)c12 | cell-free assay, inhibitor | 20 µM | remaining signal | 5.2%
Cn1c2c(Cl)c(Cl)ccc2c2cc[nH]c(=O)c21 | thermal stability, DSF | 10 µM | ΔTm | -0.4 °C
N#CCCc1ccc2c(c1)-c1[nH]c3ccc([N+](=O)[O-])cc3c1CC(=O)N2 | cell-free assay | 0.5 µM | remaining signal | 31%
CN(C)C(=O)Cn1cc(-c2nc(C3(c4ccc(-c5cnc(N)nc5)cc4)CC3)no2)cn1 | cell-free assay, competition with immobilised ligand | 1 µM | remaining binding | 100%
CCN(CC)c1ccc(C2=NNC(=O)CC2C)cc1[N+](=O)[O-] (stereo not shown) | enzyme activity, inhibitor | 10 µM | remaining activity | 85%
CNC(=O)c1cc(Oc2ccc(NC(=O)Nc3ccc(Cl)c(C(F)(F)F)c3)cc2)ccn1 | enzyme activity, inhibitor | 0.3 µM | inhibition | 10%
O=C1NC(=O)c2cc(Nc3ccc(F)cc3)c(Nc3ccc(F)cc3)cc21 | cell-free assay | 0.5 µM | remaining signal | 96.3%
Cn1c2c(Cl)c(Cl)ccc2c2cc(N)[nH]c(=O)c21 | thermal stability, DSF | 10 µM | ΔTm | 0 °C
COc1cc(-c2cn(C3CCc4c(F)cccc4N(CC(F)(F)F)C3=O)nn2)ccc1-n1cnc(C)c1 (stereo not shown) | cell-free assay, competition with immobilised ligand | 1 µM | remaining binding | 100%
Cn1c2c(c3ccc(Cl)c(Cl)c31)C(C#N)C1(CCNCC1)NC2=O (racemic) | thermal stability, DSF | 10 µM | ΔTm | 0.1 °C
CS(=O)(=O)c1cc(C2(NC(=O)c3cncc4c3cnn4-c3ccc(F)cc3)CC2)ccn1 | cell-free assay, competition with immobilised ligand | 1 µM | remaining binding | 100%
CCN1CCC2(CC1)NC(=O)c1c(c3ccc(Cl)c(Cl)c3n1C)C2C#N (racemic) | thermal stability, DSF | 10 µM | ΔTm | -0.1 °C
O=C1CCc2cc(Nc3cc(OC4CCOCC4)c([N+](=O)[O-])cc3Cl)ccc2N1 | cell-free assay, competition with immobilised ligand | 1 µM | remaining binding | 100%
